For data set [1], the system named is Clostridioides difficile. Put plainly: Antimicrobial activity against Clostridioides difficile ATCC BAA 1801 assessed as reduction in microbial growth after 48 hrs by broth microdilution method. Type of data set: functional. The method in brief: (§1)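 Broth microdilution: a 0.5 McFarland suspension was diluted in brain heart infusion supplemented (BHIS) broth to ~5 × 10^5 CFU/mL. Agents were serially diluted and plates incubated anaerobically at 37°C for 48 h.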
Background: Dilution methods test growth across graded concentrations, often in twofold steps.

Data set [2] has as its system Clostridioides difficile. Put plainly: Antimicrobial activity against Clostridioides difficile NR-13432 isolate 6 assessed as reduction in microbial growth after 48 hrs by broth microdilution method. The format is functional. The method in brief:
as §1

Data set [3] deals with Clostridioides difficile. Description: Antimicrobial activity against Clostridioides difficile NR-13435 isolate 9 assessed as reduction in microbial growth after 48 hrs by broth microdilution method. The format is functional. The method in brief: as §1
Data set [4] has as its system Clostridioides difficile. Description: Antimicrobial activity against Clostridioides difficile NR-32883 P2 assessed as reduction in microbial growth after 48 hrs by broth microdilution method. Type of data set: functional. The method in brief: as §1
Data set [5] deals with Clostridioides difficile. Description: Antimicrobial activity against Clostridioides difficile NR-32891 P13 assessed as reduction in microbial growth after 48 hrs by broth microdilution method. Type of data set: functional. The method in brief:
as §1

Data set [6] deals with Clostridioides difficile. Description: Antimicrobial activity against Clostridioides difficile NR-32895 P19 assessed as reduction in microbial growth after 48 hrs by broth microdilution method. The format is functional. The method in brief: as §1
The subject of data set [7] is Clostridioides difficile. Put plainly: Antimicrobial activity against Clostridioides difficile NR-32904 P30 assessed as reduction in microbial growth after 48 hrs by broth microdilution method. Type of data set: functional. The method in brief:
as §1

For data set [8], the system named is Clostridioides difficile. Description: Antimicrobial activity against Clostridioides difficile ATCC 43255 assessed as reduction in microbial growth after 48 hrs by broth microdilution method. Type of data set: functional. The method in brief: as §1
A further data set has as its system Enterococcus faecium. Description: Antimicrobial activity against vancomycin-resistant Enterococcus faecium ATCC 700221 assessed as reduction in microbial growth after 48 hrs by CLSI based broth microdilution method. The format is functional. The method in brief:
(§2)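 CLSI broth microdilution: strains were grown aerobically overnight on tryptone soy agar at 37°C. A 0.5 McFarland suspension was diluted to ~5 × 10^5 CFU/mL in cation-adjusted Mueller-Hinton broth (E. coli) or tryptone soy broth (enterococci), and agents were serially diluted.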

The subject of the next data set is Enterococcus faecalis. Description: Antimicrobial activity against vancomycin-resistant Enterococcus […] ATCC 51299 assessed as reduction in microbial growth after 48 hrs by CLSI based broth microdilution method. Type of data set: functional. The method in brief: as §2
Another data set deals with Lactobacillus gasseri. Put plainly: Antibacterial activity against Lactobacillus gasseri HM-400 assessed as reduction in microbial growth after 48 hrs by broth microdilution method. The method in brief: (§3)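 Gut commensal MICs by broth microdilution: a 0.5 McFarland suspension was diluted to ~5 × 10^5 CFU/mL in BHIS broth (Bacteroides) or MRS broth (Lactobacillus). Agents were serially diluted and incubated 48 h at 37°C. MIC was read by visual inspection of growth.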

The subject of data set [9] is Lactobacillus crispatus. Put plainly: Antibacterial activity against Lactobacillus crispatus HM-103 assessed as reduction in microbial growth after 48 hrs by broth microdilution method. The method in brief: as §3
Data set [10] relates to Lactobacillus crispatus. Description: Antibacterial activity against Lactobacillus crispatus HM-371 assessed as reduction in microbial growth after 48 hrs by broth microdilution method. The method in brief:
as §3

Data set [11] has as its system Bacteroides fragilis. Description: Antibacterial activity against Bacteroides fragilis HM-711 assessed as reduction in microbial growth after 48 hrs by broth microdilution method. Type of data set: organism-based. The method in brief:
as §3

The test system of data set [12] is Bacteroides fragilis. Description: Antibacterial activity against Bacteroides fragilis HM-709 assessed as reduction in microbial growth after 48 hrs by broth microdilution method. Type of data set: organism-based. The method in brief: as §3
For another data set, the system named is Phocaeicola dorei. Put plainly: Antibacterial activity against Bacteroides dorei HM-719 assessed as reduction in microbial growth after 48 hrs by broth microdilution method. Type of data set: organism-based. The method in brief: as §3
The next data set deals with Escherichia coli. Put plainly: Antimicrobial activity against Escherichia coli JW55031 harboring TolC mutant assessed as reduction in microbial growth after 48 hrs by CLSI based broth microdilution method. The format is functional. The method in brief:
as §2

Data set [13] deals with Cyclin-dependent kinase 2 (Homo sapiens, UniProt P24941). Description: Inhibition of human CDK2 expressed in sf9 insect cells.
Data set [14] deals with Clostridioides difficile. Put plainly: Antimicrobial activity against Clostridioides difficile ATCC 43255 assessed as drug resistance by measuring frequency of mutation at 15 times of MIC after 48 hrs. The format is functional.
Data set [15] has as its system Clostridioides difficile. Description: Antimicrobial activity against Clostridioides difficile ATCC 43255 assessed as drug resistance by measuring frequency of mutation at 20 times of MIC after 48 hrs. The format is functional.
Data set [16] deals with Clostridioides difficile. Put plainly: Antibacterial activity against Clostridioides difficile ATCC 43255 infected in CDI mouse model assessed as survival rate at 10 mg/kg, po for 5 days relative to control. The format is functional. The settings on record: ATCC 43255, po, 120 h, time 5 day.
Data set [17] has as its system Clostridioides difficile. Description: Antibacterial activity against Clostridioides difficile ATCC 43255 infected in CDI mouse model assessed as bacterial recurrence at 10 mg/kg, po for 5 days and measured on day 21 relative to control. The format is functional. The settings on record: time 21 day.

Turning to `Cc1ncc([N+](=O)[O-])n1CCO` [METRONIDAZOLE], the MIC is 1.46 µM in the data set with Clostridioides difficile [1]; 1.46 µM in the data set on Clostridioides difficile [2]; 0.7 µM with Clostridioides difficile [3]; 0.7 µM in the data set with Clostridioides difficile [4]; 0.7 µM in the data set on Clostridioides difficile [5]; 1.46 µM in the data set with Clostridioides difficile [6]. The MIC in the data set with Clostridioides difficile [7] was 1.46 µM; in the data set on Clostridioides difficile [8] it was 1.46 µM; in the data set with Enterococcus faecium it was > 374 µM; in the data set with Enterococcus faecalis, > 374 µM; with Lactobacillus gasseri it was > 373.9 µM; with Lactobacillus crispatus [9], > 373.9 µM. Moreover, the MIC was > 373.9 µM in the data set on Lactobacillus crispatus [10], 5.84 µM in the data set on Bacteroides fragilis [11], 11.68 µM in the data set with Bacteroides fragilis [12] and 5.84 µM in the data set on Phocaeicola dorei.

With `O=C(Nc1nnc(-c2cccc(Cl)c2)o1)c1ccc(SC(F)(F)F)cc1`, the MIC in the data set on Clostridioides difficile [1] was found to be 0.08 µM.

Regarding `O=C(Nc1nnc(-c2ccc(Cl)cc2)o1)c1ccc(SC(F)(F)F)cc1`, the MIC in the data set with Clostridioides difficile [1] turned out to be 5 µM.

Turning to `CC(=O)NC[C@H]1CN(c2ccc(N3CCOCC3)c(F)c2)C(=O)O1` [LINEZOLID], the MIC turned out to be 3 µM in the data set on Enterococcus faecium, 3 µM in the data set with Enterococcus faecalis and 47.4 µM in the data set on Escherichia coli.

In the case of `O=C(Nc1nnc(-c2cccc(F)c2)o1)c1ccc(SC(F)(F)F)cc1`, the MIC in the data set on Clostridioides difficile [1] is 0.08 µM.

On to `O=C(Nc1nnc(-c2ccc(Cl)cc2Cl)o1)c1ccc(SC(F)(F)F)cc1`, for which, in the data set with Clostridioides difficile [1], the MIC is 0.07 µM.

Consider `Cc1ccc(-c2nnc(NC(=O)c3ccc(SC(F)(F)F)cc3)o2)cc1`, for which, in the data set with Clostridioides difficile [1], the MIC was found to be 10.5 µM.

Take `O=C(Nc1nnc(-c2ccccc2Cl)o1)c1ccc(SC(F)(F)F)cc1`: the MIC in the data set with Clostridioides difficile [1] came to 10 µM.

On to `O=C(Nc1nnc(-c2ccccc2)o1)c1ccc(SC(F)(F)F)cc1`, for which, in the data set on Clostridioides difficile [1], the MIC is 5.5 µM.

In the case of `O=C(Nc1nnc(-c2ccccn2)o1)c1ccc(SC(F)(F)F)cc1`, the MIC in the data set with Clostridioides difficile [1] was 21.8 µM.

For `COc1ccc(-c2nnc(NC(=O)c3ccc(SC(F)(F)F)cc3)o2)cc1`, the MIC in the data set with Clostridioides difficile [1] is 10.1 µM.

In the case of GENTAMICIN, the MIC with Escherichia coli worked out at 0.52 µM.

As to `O=C(Nc1nnc(-c2cccc(C(F)(F)F)c2)o1)c1ccc(SC(F)(F)F)cc1`, the MIC in the data set with Clostridioides difficile [1] turned out to be 0.04 µM.

Regarding `CN1CC[C@H](c2c(O)cc(O)c3c(=O)cc(-c4ccccc4)oc23)[C@H](O)C1`, in [13], the IC50 (as a rule, the concentration at which inhibition is half-maximal) came to 2400 nM. This counts as single-digit micromolar.

Turning to `CC(C)c1ccc(-c2nnc(NC(=O)c3ccc(SC(F)(F)F)cc3)o2)cc1`, the MIC in the data set on Clostridioides difficile [1] amounted to 314 µM.

`CN[C@H](CC(C)C)C(=O)N[C@H]1C(=O)N[C@@H](CC(N)=O)C(=O)N[C@H]2C(=O)N[C@H]3C(=O)N[C@H](C(=O)N[C@H](C(=O)O)c4cc(O)cc(O)c4-c4cc3ccc4O)[C@H](O)c3ccc(c(Cl)c3)Oc3cc2cc(c3O[C@@H]2O[C@H](CO)[C@@H](O)[C@H](O)[C@H]2O[C@H]2C[C@](C)(N)[C@H](O)[C@H](C)O2)Oc2ccc(cc2Cl)[C@H]1O` [VANCOMYCIN]: the MIC is 0.7 µM in the data set with Clostridioides difficile [1]; 0.2 µM in the data set with Clostridioides difficile [2]; 0.7 µM in the data set with Clostridioides difficile [3]; 0.4 µM in the data set with Clostridioides difficile [4]; 0.4 µM in the data set on Clostridioides difficile [5]; 0.7 µM in the data set with Clostridioides difficile [6]. For the same molecule, the MIC with Clostridioides difficile [7] is 0.7 µM; with Clostridioides difficile [8] it was 0.7 µM; in the data set on Enterococcus faecalis, > 44.2 µM; with Escherichia coli, > 44.2 µM; in the data set with Lactobacillus gasseri, “<= 0.7 uM”; with Lactobacillus crispatus [9], 1.4 µM. In addition, the MIC with Lactobacillus crispatus [10] was 1.4 µM; in the data set on Bacteroides fragilis [11], 44.2 µM; with Bacteroides fragilis [12], 22.1 µM; in the data set on Phocaeicola dorei, 44.2 µM. The figures for the Activity with Clostridioides difficile [14], in the data set on Clostridioides difficile [15] and with Clostridioides difficile [17] were <1.1 10^-9No_unit, <1.1 10^-9No_unit and 83.3%, respectively. For the same molecule, the survival at 10 mg/kg in the data set with Clostridioides difficile [16] is 100%.

With `COc1cccc(-c2nnc(NC(=O)c3ccc(SC(F)(F)F)cc3)o2)c1`, the MIC with Clostridioides difficile [1] is 10.1 µM.

`O=C(Nc1nnc(-c2ccc(F)cc2)o1)c1ccc(SC(F)(F)F)cc1`: the MIC in the data set with Clostridioides difficile [1] is 10.4 µM.

`CCc1c(Cl)c(O)c(Cl)c(O)c1C(=O)O[C@H]1[C@H](O)[C@H](OC)[C@H](OC/C2=C\C=C\C[C@H](O)/C(C)=C/[C@H](CC)[C@@H](O[C@@H]3OC(C)(C)[C@@H](OC(=O)C(C)C)[C@H](O)[C@@H]3O)/C(C)=C/C(C)=C/C[C@@H]([C@@H](C)O)OC2=O)O[C@@H]1C` [FIDAXOMICIN]: the MIC was 0.06 µM in the data set on Clostridioides difficile [1]; 0.06 µM in the data set with Clostridioides difficile [2]; 0.06 µM with Clostridioides difficile [3]; 0.03 µM with Clostridioides difficile [4]; 0.01 µM in the data set on Clostridioides difficile [5]; 0.03 µM in the data set on Clostridioides difficile [6]. For the same molecule, the MIC is 0.01 µM with Clostridioides difficile [7]; 0.01 µM in the data set with Clostridioides difficile [8]; > 60.5 µM in the data set with Lactobacillus gasseri; > 60.5 µM in the data set on Lactobacillus crispatus [9]; > 60.5 µM in the data set with Lactobacillus crispatus [10]; > 60.5 µM in the data set with Bacteroides fragilis [11]. In addition, the MIC in the data set on Bacteroides fragilis [12] and in the data set with Phocaeicola dorei was > 60.5 µM throughout.

In the case of `O=C(Nc1nnc(-c2cccs2)o1)c1ccc(SC(F)(F)F)cc1`, in the data set on Clostridioides difficile [1], the MIC was found to be 1.4 µM.

In the case of `O=C(Nc1nnc(-c2ccccc2F)o1)c1ccc(SC(F)(F)F)cc1`, the MIC in the data set on Clostridioides difficile [1] is 10.4 µM.

As to `O=C(Nc1nnc(-c2ccc(C(F)(F)F)cc2)o1)c1ccc(SC(F)(F)F)cc1`, in the data set on Clostridioides difficile [1], the MIC amounted to 0.29 µM.

Turning to `COc1ccc(Cl)cc1-c1nnc(NC(=O)c2ccc(SC(F)(F)F)cc2)o1`, in the data set on Clostridioides difficile [1], the MIC was determined as 4.7 µM.

The values above are taken from ChEMBL document CHEMBL4665831, “Ultrapotent Inhibitor of Clostridioides difficile Growth, Which Suppresses Recurrence In Vivo” (J Med Chem, 2020).
